Assay [1] deals with T1, human PMK (Homo sapiens, UniProt Q15126).
T1 sequence (Q15126 1-192): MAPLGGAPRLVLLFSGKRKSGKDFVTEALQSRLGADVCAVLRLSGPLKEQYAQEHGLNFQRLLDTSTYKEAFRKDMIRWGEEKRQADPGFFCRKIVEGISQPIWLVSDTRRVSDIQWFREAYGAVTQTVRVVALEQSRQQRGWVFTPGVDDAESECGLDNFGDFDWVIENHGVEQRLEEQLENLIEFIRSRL
Particulars: read-out: affinity of natural substrates; cited from earlier work.

The target in assay [2] is T1, human PMK. Put plainly: Fluorescence titration. The class given is binding. An outline of the steps:
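N-terminally His6-tagged human PMK was expressed in E. coli BL21(DE3) Rosetta and purified on Ni-Sepharose. Titration used 5 µM PMK in 20 mM potassium phosphate, 5 mM DTT, 100 mM KCl, 10% glycerol, pH 6.5, at 25 °C. Excitation was 295 nm, with emission recorded over 300–400 nm. The bound-minus-free intensity difference was fitted against ligand concentration to a one-site specific binding equation.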

Like-named read-outs stand apart in the source and are kept apart here.

`Nc1ncnc2c1ncn2[C@@H]1O[C@H](COP(=O)(O)OP(=O)(O)O)[C@@H](O)[C@H]1O` [ADP, adenosine diphosphate]: the Kd on human PMK [1] was 19.9 ± 9 µM.
As to `Nc1ncnc2c1ncn2[C@@H]1O[C@H](COP(=O)(O)OP(=O)(O)OP(=O)(O)O)[C@@H](O)[C@H]1O` [ATP, adenosine-5'-triphosphate], on human PMK [1], the Kd was 29 ± 6 µM.
`O=c1cc(-c2ccc(O)c(O)c2)oc2cc(O)cc(O)c12` [luteolin] yielded a Kd at human PMK [2] of 61 ± 19.5 µM.
